Assay results gathered from unrelated publications.
Each line is one published result; the experiments were not run side by side.
CTSL: Procathepsin L (CTSL, Homo sapiens, UniProt P07711)
Adra1b: Alpha-1B adrenergic receptor (Adra1b, Rattus norvegicus, UniProt P15823)
XDH: Xanthine dehydrogenase/oxidase (XDH, Bos taurus, UniProt P80457)

CN(C)C(=O)COC(=O)Cc1ccc(OC(=O)c2ccc(NC(=N)N)cc2)cc1
inhibition (CTSL; enzyme activity; inhibitor; 10 µM): 2%

O=C(Oc1cncc(Cl)c1)c1cc2cc(Cl)ccc2[nH]1
inhibition (CTSL; enzyme activity; inhibitor; 10 µM): 3%

CC(C)C[C@H](NC(=O)[C@H]1O[C@@H]1C(=O)O)C(=O)NCCCCN=C(N)N
inhibition (CTSL; enzyme activity; inhibitor; 50 nM): 84%

CC[C@H](NC(=O)OCc1ccccc1)C(=O)N[C@H](C(=O)N[C@@H](CC(C)C)C(=O)N(C)N(C#N)CCC(N)=O)C(C)(C)C
inhibition (CTSL; enzyme activity; inhibitor; 50 µM): 100%

COc1cc(Nc2ncc(F)c(Nc3ccc4c(n3)NC(=O)C(C)(C)O4)n2)cc(OC)c1OC
inhibition (5'-AMP-activated protein kinase catalytic subunit alpha-1 (PRKAA1, Homo sapiens, UniProt Q13131); binding; competition with immobilised ligand; 10 µM): 74%

C#Cc1n[nH]c2c(-c3cn(C(C)c4ccccn4)c(=O)[nH]c3=O)cc(F)cc12 (stereo not shown)
inhibition (Tyrosine-protein kinase Blk (BLK, Homo sapiens, UniProt P51451); enzyme activity; inhibitor; 1 µM): 3.1%

CC(C)Cn1cnc2c(N)nc3ccccc3c21
inhibition (Adra1b; ligand displacement; radioligand; 10 µM): 40%

N=C(N)c1ccc2cc(OC(=O)c3ccc(N=C(N)N)cc3)ccc2c1
inhibition (CTSL; enzyme activity; inhibitor; 10 µM): 57%

CC(C)N1CCC[C@H]1CNC(=O)c1cn(C2CCCC2)c(=O)c2c1c1ccccc1n2C
inhibition (Adra1b; ligand displacement; radioligand; 10 µM): -10%

Cn1cc(-c2cccc(N3CCc4c(sc5c4CC(C)(C)C5)C3=O)c2CO)cc(Nc2ccncn2)c1=O
inhibition (Platelet-derived growth factor receptor alpha (PDGFRA, Homo sapiens, UniProt P16234); enzyme activity; inhibitor; 1 µM): 5%

c1ccc(C(NCCNC(c2ccccc2)c2ccccc2)c2ccccc2)cc1
inhibition (XDH; enzyme activity; inhibitor; 10 µM): 5%

NC(=O)Cc1ccccc1
inhibition (XDH; enzyme activity; inhibitor; absorbance; 200 µg/mL): 17.1%

Cn1cc(-c2cc(F)cc(N3CCn4c(cc5c4CCCC5)C3=O)c2CO)cc(Nc2ccc(N3CCN(C4COC4)CC3)cn2)c1=O
inhibition (Mitogen-activated protein kinase kinase kinase kinase 5 (MAP4K5, Homo sapiens, UniProt Q9Y4K4); enzyme activity; inhibitor; 0.1 µM): 3%
